Assay results: ChEMBL document CHEMBL1155278, “3,4-Diaryl-isoxazoles and -imidazoles as potent dual inhibitors of p38alpha mitogen activated protein kinase and casein kinase 1delta” (J Med Chem, 2009)

Columns and labels:
[1] = biological target: Mitogen-activated protein kinase 14 (Homo sapiens, UniProt Q16539); experiment: Inhibition of p38alpha by Cherenkov counting
[2] = biological target: Mitogen-activated protein kinase 9 (Homo sapiens) (UniProt P45984); experiment: Inhibition of JNK2 assessed as residual activity at 0.1 uM by Cherenkov counting relative to control in presence of 20 uM ATP
How it was run: (§1)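 Single-concentration selectivity screen at 0.1 μM against a panel of 76 protein kinases. Each kinase was run at an ATP level approximating its Km for ATP. Output is mean residual activity as % of the control assay without compound, n = 3 ± SD.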

[3] = biological target: Ribosomal protein S6 kinase alpha-3 (Homo sapiens) (UniProt P51812); experiment: Inhibition of RSK2 assessed as residual activity at 0.1 uM by Cherenkov counting relative to control in presence of 50 uM ATP
How it was run: (§2)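 Single-concentration screen at 0.1 μM in a 76-kinase panel. ATP for each kinase was set near its Km for ATP. Residual activity is given as a percentage of control assays without compound, mean of n = 3 ± SD.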

[4] = biological target: RAC-alpha serine/threonine-protein kinase (Homo sapiens) (UniProt P31749); experiment: Inhibition of PKBalpha assessed as residual activity at 0.1 uM by Cherenkov counting relative to control in presence of 5 uM ATP; how it was run: as §2
[5] = biological target: T1, Serine/threonine-protein kinase D1 (Homo sapiens) (UniProt Q15139); experiment: Inhibition of PKD1 assessed as residual activity at 0.1 uM by Cherenkov counting relative to control in presence of 50 uM ATP; how it was run: as §2
T1 sequence (whole entry): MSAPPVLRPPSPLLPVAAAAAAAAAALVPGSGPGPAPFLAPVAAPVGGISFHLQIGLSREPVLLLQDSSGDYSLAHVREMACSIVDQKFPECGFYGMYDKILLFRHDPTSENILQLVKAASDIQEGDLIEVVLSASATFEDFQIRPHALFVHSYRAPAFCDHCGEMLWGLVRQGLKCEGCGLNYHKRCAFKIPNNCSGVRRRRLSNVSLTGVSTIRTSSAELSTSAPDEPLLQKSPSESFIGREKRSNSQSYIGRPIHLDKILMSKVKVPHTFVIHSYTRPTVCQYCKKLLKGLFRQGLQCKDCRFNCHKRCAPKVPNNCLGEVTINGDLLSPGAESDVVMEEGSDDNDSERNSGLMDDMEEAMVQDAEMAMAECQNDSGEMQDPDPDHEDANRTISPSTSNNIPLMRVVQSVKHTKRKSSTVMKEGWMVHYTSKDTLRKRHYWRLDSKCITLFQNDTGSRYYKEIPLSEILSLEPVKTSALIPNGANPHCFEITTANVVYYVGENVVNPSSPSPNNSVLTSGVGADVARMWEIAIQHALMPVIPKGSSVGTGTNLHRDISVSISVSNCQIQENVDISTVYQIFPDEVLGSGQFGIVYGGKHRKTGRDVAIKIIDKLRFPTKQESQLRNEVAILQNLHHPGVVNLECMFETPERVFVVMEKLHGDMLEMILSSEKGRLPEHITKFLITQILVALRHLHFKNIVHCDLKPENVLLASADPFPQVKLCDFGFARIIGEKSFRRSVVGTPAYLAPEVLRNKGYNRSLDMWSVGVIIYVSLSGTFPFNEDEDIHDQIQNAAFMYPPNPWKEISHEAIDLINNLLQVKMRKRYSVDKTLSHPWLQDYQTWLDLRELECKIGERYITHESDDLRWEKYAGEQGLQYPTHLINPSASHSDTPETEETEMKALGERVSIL

[6] = biological target: Ribosomal protein S6 kinase alpha-5 (Homo sapiens) (UniProt O75582); experiment: Inhibition of MSK1 assessed as residual activity at 0.1 uM by Cherenkov counting relative to control in presence of 20 uM ATP; how it was run: as §1
[7] = biological target: MAP kinase-interacting serine/threonine-protein kinase 1 (Homo sapiens) (UniProt Q9BUB5); experiment: Inhibition of MNK1 assessed as residual activity at 0.1 uM by Cherenkov counting relative to control in presence of 50 uM ATP; how it was run: as §1
[8] = biological target: Tyrosine-protein kinase CSK (Homo sapiens) (UniProt P41240); experiment: Inhibition of CSK assessed as residual activity at 0.1 uM by Cherenkov counting relative to control in presence of 20 uM ATP
How it was run: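 Single-concentration screen at 0.1 µM across a panel of 76 protein kinases. Each kinase was run at an ATP concentration approximating its ATP Km. Results are % mean residual activity versus control assays without compound (n = 3 ± SD).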

[9] = biological target: T2, Serine/threonine-protein kinase Sgk1 (Homo sapiens) (UniProt O00141); experiment: Inhibition of SGK1 assessed as residual activity at 10 uM by Cherenkov counting relative to control in presence of 20 uM ATP
T2 sequence (whole entry): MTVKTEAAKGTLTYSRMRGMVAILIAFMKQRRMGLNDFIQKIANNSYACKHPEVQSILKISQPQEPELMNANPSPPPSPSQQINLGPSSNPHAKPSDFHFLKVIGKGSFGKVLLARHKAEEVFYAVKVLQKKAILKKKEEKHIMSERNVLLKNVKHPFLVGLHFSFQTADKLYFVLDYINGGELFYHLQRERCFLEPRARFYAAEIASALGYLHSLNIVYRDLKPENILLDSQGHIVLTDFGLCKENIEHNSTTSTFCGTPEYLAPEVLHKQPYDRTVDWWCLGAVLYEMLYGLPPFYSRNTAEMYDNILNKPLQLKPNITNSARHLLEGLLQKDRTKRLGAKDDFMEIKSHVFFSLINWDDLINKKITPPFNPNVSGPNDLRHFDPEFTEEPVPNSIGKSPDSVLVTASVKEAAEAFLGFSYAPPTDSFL
How it was run: (§3)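 Single-concentration profiling at 10 μM in a 78-kinase panel. Kinase activity is expressed as a percentage of control assays run without compound.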

[10] = biological target: MAP kinase-interacting serine/threonine-protein kinase 1 (Homo sapiens) (UniProt Q9BUB5); experiment: Inhibition of MNK1 assessed as residual activity at 10 uM by Cherenkov counting relative to control in presence of 50 uM ATP
[11] = biological target: Calcium/calmodulin-dependent protein kinase kinase 2 (Homo sapiens) (UniProt Q96RR4); experiment: Inhibition of CAMKKbeta assessed as residual activity at 10 uM by Cherenkov counting relative to control
How it was run: (§4)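 Single-point profiling at 10 µM in a panel of 78 protein kinases. Kinase activity is expressed as a percentage relative to control assays without compound.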

[12] = biological target: Homeodomain-interacting protein kinase 2 (Homo sapiens) (UniProt Q9H2X6); experiment: Inhibition of HIPK2 assessed as residual activity at 10 uM by Cherenkov counting relative to control in presence of 5 uM ATP; how it was run: as §4
[13] = biological target: Serine/threonine-protein kinase PAK 5 (Homo sapiens) (UniProt Q9P286); experiment: Inhibition of PAK5 assessed as residual activity at 10 uM by Cherenkov counting relative to control in presence of 20 uM ATP
[14] = biological target: Proto-oncogene tyrosine-protein kinase Src (Homo sapiens) (UniProt P12931); experiment: Inhibition of Src assessed as residual activity at 10 uM by Cherenkov counting relative to control in presence of 50 uM ATP; how it was run: as §3
Proto-oncogene tyrosine-protein kinase Src (Homo sapiens), sequence (P12931 2-536 limits assumed): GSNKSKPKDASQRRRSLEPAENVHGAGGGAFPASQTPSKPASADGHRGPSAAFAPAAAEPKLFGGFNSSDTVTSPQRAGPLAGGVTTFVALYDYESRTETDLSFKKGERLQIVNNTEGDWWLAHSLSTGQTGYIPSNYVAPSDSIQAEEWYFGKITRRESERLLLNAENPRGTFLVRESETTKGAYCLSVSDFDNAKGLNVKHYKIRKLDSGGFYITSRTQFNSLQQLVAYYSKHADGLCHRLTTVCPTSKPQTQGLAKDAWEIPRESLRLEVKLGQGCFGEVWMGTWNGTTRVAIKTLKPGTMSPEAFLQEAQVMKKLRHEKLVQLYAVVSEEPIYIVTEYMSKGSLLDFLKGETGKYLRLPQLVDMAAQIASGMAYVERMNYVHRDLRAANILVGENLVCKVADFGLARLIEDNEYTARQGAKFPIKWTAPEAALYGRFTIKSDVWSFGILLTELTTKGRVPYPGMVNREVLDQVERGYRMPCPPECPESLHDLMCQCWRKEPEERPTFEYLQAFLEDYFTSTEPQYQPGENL

MAP kinase-interacting serine/threonine-protein kinase 1 (Homo sapiens), sequence (Q9BUB5 whole entry, looked up): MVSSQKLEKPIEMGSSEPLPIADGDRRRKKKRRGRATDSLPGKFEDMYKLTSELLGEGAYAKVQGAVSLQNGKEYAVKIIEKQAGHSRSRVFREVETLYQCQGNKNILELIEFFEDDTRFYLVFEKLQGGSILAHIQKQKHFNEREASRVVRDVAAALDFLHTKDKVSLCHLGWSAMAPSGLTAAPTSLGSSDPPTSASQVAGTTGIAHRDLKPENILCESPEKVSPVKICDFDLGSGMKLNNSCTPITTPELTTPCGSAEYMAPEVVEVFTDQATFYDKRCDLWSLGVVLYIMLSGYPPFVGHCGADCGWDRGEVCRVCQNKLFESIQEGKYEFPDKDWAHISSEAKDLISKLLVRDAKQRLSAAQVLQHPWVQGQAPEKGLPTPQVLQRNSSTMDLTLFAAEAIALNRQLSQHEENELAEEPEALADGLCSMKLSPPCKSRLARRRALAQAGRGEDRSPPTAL
Homeodomain-interacting protein kinase 2 (Homo sapiens), sequence (Q9H2X6 whole entry, looked up): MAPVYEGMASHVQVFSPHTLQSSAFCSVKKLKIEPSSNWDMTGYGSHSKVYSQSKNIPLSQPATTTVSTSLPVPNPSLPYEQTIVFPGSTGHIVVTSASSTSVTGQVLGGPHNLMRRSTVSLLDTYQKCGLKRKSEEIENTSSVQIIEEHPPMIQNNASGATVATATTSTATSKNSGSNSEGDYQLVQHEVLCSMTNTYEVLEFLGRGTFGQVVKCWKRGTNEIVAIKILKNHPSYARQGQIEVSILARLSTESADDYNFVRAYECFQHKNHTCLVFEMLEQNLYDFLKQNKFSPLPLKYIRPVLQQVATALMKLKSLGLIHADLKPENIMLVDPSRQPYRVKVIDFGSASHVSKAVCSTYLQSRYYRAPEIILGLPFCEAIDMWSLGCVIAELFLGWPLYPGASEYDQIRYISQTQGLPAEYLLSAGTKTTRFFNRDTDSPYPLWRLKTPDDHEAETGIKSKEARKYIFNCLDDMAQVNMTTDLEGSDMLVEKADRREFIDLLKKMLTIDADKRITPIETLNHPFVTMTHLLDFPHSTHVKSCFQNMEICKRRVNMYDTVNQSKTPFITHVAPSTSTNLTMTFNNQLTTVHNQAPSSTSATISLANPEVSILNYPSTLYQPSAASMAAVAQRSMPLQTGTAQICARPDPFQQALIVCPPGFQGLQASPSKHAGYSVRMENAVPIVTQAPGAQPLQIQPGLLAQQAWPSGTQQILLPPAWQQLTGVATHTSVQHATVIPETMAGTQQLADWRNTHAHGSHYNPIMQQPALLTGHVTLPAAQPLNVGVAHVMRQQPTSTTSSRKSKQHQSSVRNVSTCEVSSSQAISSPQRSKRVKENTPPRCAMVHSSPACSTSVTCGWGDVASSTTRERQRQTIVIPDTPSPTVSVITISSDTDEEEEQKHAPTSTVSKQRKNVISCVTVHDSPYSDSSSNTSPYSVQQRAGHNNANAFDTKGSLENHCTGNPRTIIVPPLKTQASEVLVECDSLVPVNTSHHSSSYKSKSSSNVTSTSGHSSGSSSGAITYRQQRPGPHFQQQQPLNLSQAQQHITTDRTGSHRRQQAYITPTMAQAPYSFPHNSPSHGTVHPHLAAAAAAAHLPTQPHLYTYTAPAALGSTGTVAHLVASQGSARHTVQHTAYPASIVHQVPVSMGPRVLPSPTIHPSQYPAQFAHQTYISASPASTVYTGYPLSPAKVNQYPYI
Ribosomal protein S6 kinase alpha-3 (Homo sapiens), sequence (P51812 whole entry): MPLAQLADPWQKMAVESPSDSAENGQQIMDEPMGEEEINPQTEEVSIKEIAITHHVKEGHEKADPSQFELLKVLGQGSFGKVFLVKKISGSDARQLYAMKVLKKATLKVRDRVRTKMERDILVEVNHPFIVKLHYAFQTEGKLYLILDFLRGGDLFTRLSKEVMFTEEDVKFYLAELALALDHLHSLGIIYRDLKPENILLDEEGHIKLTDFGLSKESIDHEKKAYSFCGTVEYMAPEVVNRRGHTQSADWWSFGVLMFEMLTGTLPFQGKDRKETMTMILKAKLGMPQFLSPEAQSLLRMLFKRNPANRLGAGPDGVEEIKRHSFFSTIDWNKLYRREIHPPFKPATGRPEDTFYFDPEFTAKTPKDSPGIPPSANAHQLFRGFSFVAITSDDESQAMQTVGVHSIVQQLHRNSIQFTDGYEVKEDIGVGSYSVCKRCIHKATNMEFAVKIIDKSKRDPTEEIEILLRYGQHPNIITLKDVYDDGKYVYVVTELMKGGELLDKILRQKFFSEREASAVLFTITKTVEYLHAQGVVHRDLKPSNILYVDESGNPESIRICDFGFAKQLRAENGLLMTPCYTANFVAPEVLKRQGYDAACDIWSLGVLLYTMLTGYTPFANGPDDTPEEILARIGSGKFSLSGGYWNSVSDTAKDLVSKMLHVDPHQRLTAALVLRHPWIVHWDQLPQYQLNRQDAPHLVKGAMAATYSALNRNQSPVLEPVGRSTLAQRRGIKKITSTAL
RAC-alpha serine/threonine-protein kinase (Homo sapiens), sequence (P31749 whole entry): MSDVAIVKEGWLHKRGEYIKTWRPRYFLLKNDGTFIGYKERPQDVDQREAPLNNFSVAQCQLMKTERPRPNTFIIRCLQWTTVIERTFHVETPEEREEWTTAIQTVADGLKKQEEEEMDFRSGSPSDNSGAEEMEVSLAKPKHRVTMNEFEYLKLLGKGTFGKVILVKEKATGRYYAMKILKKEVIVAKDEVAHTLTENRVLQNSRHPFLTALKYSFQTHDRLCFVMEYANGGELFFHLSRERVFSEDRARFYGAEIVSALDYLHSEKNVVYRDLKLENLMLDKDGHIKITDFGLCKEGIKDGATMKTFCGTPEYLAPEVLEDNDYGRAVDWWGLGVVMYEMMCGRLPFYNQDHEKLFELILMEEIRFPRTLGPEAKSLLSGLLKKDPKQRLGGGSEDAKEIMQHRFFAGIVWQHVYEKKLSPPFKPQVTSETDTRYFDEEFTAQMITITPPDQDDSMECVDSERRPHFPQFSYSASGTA
Mitogen-activated protein kinase 14, sequence (Q16539 whole entry): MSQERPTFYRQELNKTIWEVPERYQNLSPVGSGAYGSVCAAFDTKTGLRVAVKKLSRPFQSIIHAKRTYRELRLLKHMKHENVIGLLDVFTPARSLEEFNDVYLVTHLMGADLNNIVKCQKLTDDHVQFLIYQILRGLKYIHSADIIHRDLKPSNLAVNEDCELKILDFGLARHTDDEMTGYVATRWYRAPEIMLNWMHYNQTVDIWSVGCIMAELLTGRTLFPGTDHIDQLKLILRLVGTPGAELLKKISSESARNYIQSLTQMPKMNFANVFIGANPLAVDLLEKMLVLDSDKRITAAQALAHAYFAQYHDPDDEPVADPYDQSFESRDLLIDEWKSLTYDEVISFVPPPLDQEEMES
Tyrosine-protein kinase CSK (Homo sapiens), sequence (P41240 2-450 limits assumed): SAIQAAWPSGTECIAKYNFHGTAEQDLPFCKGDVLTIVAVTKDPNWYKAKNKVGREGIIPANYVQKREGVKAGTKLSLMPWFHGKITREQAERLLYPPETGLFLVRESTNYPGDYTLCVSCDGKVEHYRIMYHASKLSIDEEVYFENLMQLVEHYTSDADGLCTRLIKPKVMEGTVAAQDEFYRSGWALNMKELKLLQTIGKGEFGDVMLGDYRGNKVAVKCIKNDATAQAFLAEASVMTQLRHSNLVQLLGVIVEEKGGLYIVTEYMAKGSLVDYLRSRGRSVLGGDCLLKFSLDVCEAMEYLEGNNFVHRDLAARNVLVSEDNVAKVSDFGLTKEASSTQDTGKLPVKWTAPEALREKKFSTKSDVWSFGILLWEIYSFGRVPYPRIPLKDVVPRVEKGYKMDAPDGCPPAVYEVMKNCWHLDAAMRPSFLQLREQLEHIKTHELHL
Serine/threonine-protein kinase PAK 5 (Homo sapiens), sequence (Q9P286 whole entry, looked up): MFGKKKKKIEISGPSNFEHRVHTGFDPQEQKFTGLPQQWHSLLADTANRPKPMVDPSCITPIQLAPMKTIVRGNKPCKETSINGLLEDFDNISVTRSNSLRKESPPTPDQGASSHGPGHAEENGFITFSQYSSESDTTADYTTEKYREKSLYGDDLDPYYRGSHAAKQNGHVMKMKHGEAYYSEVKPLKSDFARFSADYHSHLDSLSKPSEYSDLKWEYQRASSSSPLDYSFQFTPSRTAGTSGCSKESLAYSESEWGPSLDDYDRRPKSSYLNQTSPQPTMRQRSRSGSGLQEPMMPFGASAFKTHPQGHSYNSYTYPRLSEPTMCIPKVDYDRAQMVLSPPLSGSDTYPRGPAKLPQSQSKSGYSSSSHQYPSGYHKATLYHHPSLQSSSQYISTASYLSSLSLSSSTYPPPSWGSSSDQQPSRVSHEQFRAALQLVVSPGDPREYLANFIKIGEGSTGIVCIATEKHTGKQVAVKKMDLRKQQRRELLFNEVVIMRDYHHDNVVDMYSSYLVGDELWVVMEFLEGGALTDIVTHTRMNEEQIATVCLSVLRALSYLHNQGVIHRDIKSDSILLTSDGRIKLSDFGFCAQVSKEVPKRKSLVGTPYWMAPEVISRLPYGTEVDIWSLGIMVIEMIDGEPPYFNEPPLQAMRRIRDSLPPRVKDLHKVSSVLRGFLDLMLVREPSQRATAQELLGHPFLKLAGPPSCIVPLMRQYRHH

Row | SMILES | IC50 [1] [nM] | Activity [2] [%] | Activity [3] [%] | Activity [4] [%] | Activity [5] [%] | Activity [6] [%] | Activity [7] [%] | Activity [8] [%] | Activity [9] [%] | Activity [10] [%] | Activity [11] [%] | Activity [12] [%] | Activity [13] [%] | Activity [14] [%]
1 | COc1ccc(/C=C/C(=O)Nc2cc(-c3[nH]c(SC)nc3-c3ccc(F)cc3)ccn2)c(OC)c1 | 19 | 31 | 86 | 105 | 88 | 84 | 91 | 81 | – | – | – | – | – | –
2 | COc1ccc(/C=C/C(=O)Nc2cc(-c3[nH]c([S+](C)[O-])nc3-c3ccc(F)cc3)ccn2)c(OC)c1 (stereo not drawn) | 41 | 12 | 94 | 105 | 97 | 97 | 96 | 79 | – | – | – | – | – | –
3 | CC(C)c1onc(-c2ccc(F)cc2)c1-c1ccncc1 | – | – | – | – | – | – | – | – | 76 | 96 | 99 | 103 | 98 | 72
4 | CC(C)c1noc(-c2ccc(F)cc2)c1-c1ccncc1 | – | – | – | – | – | – | – | – | 91 | 89 | 97 | 103 | 94 | 90
